Measurements: PMC6368478 (ACS infectious diseases, 2018)

Tests used:
[1] = molecular target: T1, Sts-1HP (Homo sapiens, UniProt Q8TF42); experiment: OMFP fluorescence phosphatase assay, 1,536-well HTS; type: biochemical; conditions: for Averaged Max. Response (%): LOPAC pilot screen, 5.8 μM nominal concentration, triplicate, OMFP substrate
[2] = read-out: Counterscreen IC50; compound added after NaOH stop, 10-point titration
How it was run: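 Same reagents and protocol as the primary OMFP screen: Sts-1HP at 750 ng/mL final in 30 mM Tris HCl, 75 mM NaCl, 1 mM EDTA, 1 mM DTT; OMFP 50 μM final; 20 min at room temperature in the dark; stopped with NaOH (100 mM final). Test compound is added after the NaOH stop. Fluorescence read; 10-point 3-fold titration in triplicate. IC50 comes from a four-parameter sigmoidal fit with adjustable baseline.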

[3] = molecular target: Sts-1; conditions: cited from earlier work
[4] = molecular target: T1, Sts-1HP; experiment: pNPP absorbance phosphatase assay, inhibition analysis; type: biochemical; conditions: for Ki Ratio: Ki of construct / Ki of wild-type Sts-1HP, wild-type; for Mode of inhibition: double reciprocal plots, several inhibitor concentrations
[5] = molecular target: Sts-1HP Y596L (Homo sapiens, UniProt Q8TF42, Y607L); experiment: pNPP inhibition analysis of Sts-1HP mutant; type: biochemical
How it was run: (§1)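 Mutant Sts-1HP is expressed in E. coli BL21(DE3) and purified. Assay uses 20 mM Tris (pH 7.5), 150 mM NaCl, 5 mM MgCl2 and 1 mM βME with varying pNPP, following pNP release at 405 nm. Initial rates (<10% completion) are measured at several fixed inhibitor concentrations, with controls for compound optical interference, in triplicate. Ki is derived from Km in the presence of inhibitor via a Lineweaver-Burk competitive fit.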

[6] = molecular target: T2, PTP-1B (Homo sapiens, UniProt P18031); experiment: pNPP inhibition analysis, selectivity; type: biochemical; conditions: for Selectivity: more active against Sts-1 than PTP1B: from Ki values, Table 4
T2 sequence (P18031 1-435): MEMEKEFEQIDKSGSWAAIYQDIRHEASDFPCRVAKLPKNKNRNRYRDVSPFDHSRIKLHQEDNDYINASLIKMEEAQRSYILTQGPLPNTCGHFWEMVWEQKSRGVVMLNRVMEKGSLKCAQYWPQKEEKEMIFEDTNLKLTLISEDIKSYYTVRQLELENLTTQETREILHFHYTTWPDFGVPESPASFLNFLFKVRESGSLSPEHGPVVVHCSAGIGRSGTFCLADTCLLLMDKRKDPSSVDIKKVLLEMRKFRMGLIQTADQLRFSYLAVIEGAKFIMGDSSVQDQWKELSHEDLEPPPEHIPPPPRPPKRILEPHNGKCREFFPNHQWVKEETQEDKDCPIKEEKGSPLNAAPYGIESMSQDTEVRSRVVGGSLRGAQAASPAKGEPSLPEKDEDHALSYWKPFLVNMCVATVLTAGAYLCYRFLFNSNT

[7] = molecular target: SHP1 (Homo sapiens, UniProt P29350); experiment: pNPP inhibition analysis, selectivity; type: biochemical; conditions: for Selectivity: more active against Sts-1 than SHP1: from Ki values, Table 4
[8] = molecular target: Sts-1HP W494F (Homo sapiens, UniProt Q8TF42, W505F); experiment: pNPP inhibition analysis of Sts-1HP mutant; type: biochemical
How it was run: as §1

[9] = molecular target: Sts-1HP W494L (Homo sapiens, UniProt Q8TF42, W505L); experiment: pNPP inhibition analysis of Sts-1HP mutant; type: biochemical
How it was run: as §1

[10] = molecular target: Sts-1HP W494H (Homo sapiens, UniProt Q8TF42, W505H); experiment: pNPP inhibition analysis of Sts-1HP mutant; type: biochemical
How it was run: as §1

[11] = molecular target: Sts-1HP Y596F (Homo sapiens, UniProt Q8TF42, Y607F); experiment: pNPP inhibition analysis of Sts-1HP mutant; type: biochemical
How it was run: as §1

T1 sequence (Q8TF42 384-647 limits assumed): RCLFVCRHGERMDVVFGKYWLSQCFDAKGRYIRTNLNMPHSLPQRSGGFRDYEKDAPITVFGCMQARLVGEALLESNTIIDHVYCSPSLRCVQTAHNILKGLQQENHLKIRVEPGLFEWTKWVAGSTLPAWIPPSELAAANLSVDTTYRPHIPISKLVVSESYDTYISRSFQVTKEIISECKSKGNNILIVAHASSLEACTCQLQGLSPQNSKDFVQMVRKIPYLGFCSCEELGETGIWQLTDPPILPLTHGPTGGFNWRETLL
SHP1, sequence (P29350 whole entry): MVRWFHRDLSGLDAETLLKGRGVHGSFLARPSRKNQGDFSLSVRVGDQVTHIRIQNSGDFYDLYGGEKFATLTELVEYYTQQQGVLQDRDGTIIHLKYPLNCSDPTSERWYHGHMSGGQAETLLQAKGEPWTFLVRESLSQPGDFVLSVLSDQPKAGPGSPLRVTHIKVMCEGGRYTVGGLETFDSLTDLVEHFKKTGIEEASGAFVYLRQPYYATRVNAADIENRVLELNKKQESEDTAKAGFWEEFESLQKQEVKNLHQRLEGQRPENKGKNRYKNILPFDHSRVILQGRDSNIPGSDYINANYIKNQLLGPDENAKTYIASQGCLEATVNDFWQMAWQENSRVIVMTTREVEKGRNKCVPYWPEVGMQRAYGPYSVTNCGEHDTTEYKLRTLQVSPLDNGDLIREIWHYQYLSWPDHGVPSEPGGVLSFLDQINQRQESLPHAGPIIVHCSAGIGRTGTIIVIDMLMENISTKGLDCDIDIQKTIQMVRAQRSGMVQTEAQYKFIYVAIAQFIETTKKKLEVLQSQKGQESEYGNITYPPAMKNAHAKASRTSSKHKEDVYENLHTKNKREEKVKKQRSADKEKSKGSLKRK
Sts-1HP Y596L, sequence (Q8TF42 384-647 Y607L): as the sequence (Q8TF42 384-647 limits assumed) above, with Y224L counted along it
Sts-1HP W494L, sequence (Q8TF42 384-647 W505L): as the sequence (Q8TF42 384-647 limits assumed) above, with W122L counted along it
Sts-1HP W494F, sequence (Q8TF42 384-647 W505F): as the sequence (Q8TF42 384-647 limits assumed) above, with W122F counted along it
Sts-1HP W494H, sequence (Q8TF42 384-647 W505H): as the sequence (Q8TF42 384-647 limits assumed) above, with W122H counted along it
Sts-1HP Y596F, sequence (Q8TF42 384-647 Y607F): as the sequence (Q8TF42 384-647 limits assumed) above, with Y224F counted along it

| IC50 [1] | Averaged Max. Response (%) [1] | Compound | IC50 [2] | also measured |
| --- | --- | --- | --- | --- |
| 4.7 µM |  | CN(C)[C@@H]1C(O)=C(C(N)=O)C(=O)[C@@]2(O)C(O)=C3C(=O)c4c(O)ccc(Cl)c4[C@@H](O)[C@H]3C[C@@H]12 [Demeclocycline] | > 14.5 µM |  |
|  |  | Cc1nc(N=Nc2cc(S(=O)(=O)O)c3cc([N+](=O)[O-])cc(S(=O)(=O)O)c3c2)c(COP(=O)(O)O)c(C=O)c1O [PPNDS] | > 29 µM |  |
| 17.6 µM |  | O=C1C(=NNc2ccc(S(=O)(=O)O)cc2)C(c2ccc([N+](=O)[O-])cc2)=NN1c1ccccc1 [PHPS1, 4-[2-[1,5-dihydro-3-(4-nitrophenyl)-5-oxo-1-phenyl-4H-pyrazol-4-ylidene]hydrazinyl]-benzenesulfonic acid] |  | Ki [3]: 1 µM |
|  | 44.94% | O=c1c(O)c(-c2ccc(O)cc2O)oc2cc(O)cc(O)c12 [Morin] |  |  |
|  | 32.59% | CN(C)c1ccc(O)c2c1C[C@H]1C[C@H]3[C@H](N(C)C)C(O)=C(C(N)=O)C(=O)[C@@]3(O)C(O)=C1C2=O [Minocycline] |  |  |
| 0.67 µM |  | C=C1c2cccc(O)c2C(=O)C2=C(O)[C@]3(O)C(=O)C(C(N)=O)=C(O)[C@@H](N(C)C)[C@@H]3[C@@H](O)[C@H]12 [Methacycline] | > 14.5 µM | Ki [4]: 326 ± 35 µM |
| 0.92 µM |  | Nc1c(/N=N/c2ccc(-c3ccc(/N=N/c4cc(S(=O)(=O)O)c5ccccc5c4N)cc3)cc2)cc(S(=O)(=O)O)c2ccccc12 [Congo Red] | > 14.5 µM | Ki [5]: 0.94 ± 0.05 µM; Ki [6]: 1.47 ± 0.34 µM; Selectivity: more active against Sts-1 than PTP1B [6]: approximately 20 fold; Ki [4]: 0.079 ± 0.02 µM; Ki Ratio [4]: 1; Mode of inhibition [4]: competitive inhibition; Ki [7]: 3.88 ± 0.59 µM; Selectivity: more active against Sts-1 than SHP1 [7]: ~50 fold; Ki [8]: 1.42 ± 0.32 µM; Ki [9]: 1.46 ± 0.13 µM; Ki [10]: 1.07 ± 0.03 µM; Ki [11]: 0.23 ± 0.02 µM |
|  |  | CN(C)[C@@H]1C(O)=C(C(N)=O)C(=O)[C@@]2(O)C(O)=C3C(=O)c4c(O)cccc4[C@@](C)(O)[C@H]3[C@H](O)[C@@H]12 [Oxytetracyline] | > 14.5 µM |  |
| 4.1 µM | 45.03% | C[C@H]1c2cccc(O)c2C(=O)C2=C(O)[C@]3(O)C(=O)C(C(N)=O)=C(O)[C@@H](N(C)C)[C@@H]3[C@@H](O)[C@@H]21 [Doxycycline] | > 14.5 µM | Ki [5]: 490 ± 50 µM; Selectivity: more active against Sts-1 than PTP1B [6]: more than 200 fold; Ki Doxycycline ([6]; pNPP substrate): No Inhibition; Ki [4]: 99 ± 19 µM; Ki Ratio [4]: 1; Mode of inhibition [4]: competitive inhibition; Selectivity: more active against Sts-1 than SHP1 [7]: more than 200 fold; Ki Doxycycline ([7]; pNPP substrate): No Inhibition; Ki [8]: 1420 ± 110 µM; Ki [9]: 730 ± 40 µM; Ki [10]: 1480 ± 90 µM; Ki [11]: 390 ± 40 µM |
|  | 89.95% | O=C(O)C1=CC(=C(c2ccc(O)c(C(=O)O)c2)c2ccc(O)c(C(=O)O)c2)C=CC1=O [Aurintricarboxylic Acid] |  |  |
| 1.8 µM |  | C=C1c2c(Cl)ccc(O)c2C(=O)C2=C(O)[C@]3(O)C(=O)C(C(N)=O)=C(O)[C@@H](N(C)C)[C@@H]3[C@@H](O)[C@H]12 [Meclocycline] | > 14.5 µM |  |
| 3.1 µM |  | Cc1cc(-c2ccc(/N=N/c3ccc4c(S(=O)(=O)O)cc(S(=O)(=O)O)c(N)c4c3O)c(C)c2)ccc1/N=N/c1ccc2c(S(=O)(=O)O)cc(S(=O)(=O)O)c(N)c2c1O [Evans Blue] | 23.6 µM | Ki [4]: 0.39 ± 0.11 µM |
|  |  | O=C(Nc1ccc(C(=O)Nc2ccc(C(=O)Nc3ccc(S(=O)(=O)O)c4cc(S(=O)(=O)O)cc(S(=O)(=O)O)c34)cc2)cc1)Nc1ccc(C(=O)Nc2ccc(C(=O)Nc3ccc(S(=O)(=O)O)c4cc(S(=O)(=O)O)cc(S(=O)(=O)O)c34)cc2)cc1 [NF-279] | > 29 µM |  |
| 1 µM |  | COc1cc(-c2ccc(/N=N/c3ccc4c(S(=O)(=O)O)cc(S(=O)(=O)O)c(N)c4c3O)c(OC)c2)ccc1/N=N/c1ccc2c(S(=O)(=O)O)cc(S(=O)(=O)O)c(N)c2c1O [Chicago Sky Blue] | > 14.5 µM |  |
|  | 44.44% | O=c1cc(O)cc(/C=C/c2ccc(O)c(O)c2)o1 [Hispidin] |  |  |
|  | 57.45% | C[C@](N)(Cc1ccc(O)c(O)c1)C(=O)O [L-α-methyl DOPA] |  |  |

| Compound | IC50 [1] | Averaged Max. Response (%) [1] | IC50 [2] | also measured |
| --- | --- | --- | --- | --- |
| CN(N=O)c1ccc(O)c(O)c1 [Methyl-3,4-Dephostatin] |  | 46.07% |  |  |
| CN(N=O)c1cc(O)ccc1O [Dephostatin] |  | 43.47% |  |  |
| Nc1c(S(=O)(=O)O)cc(Nc2ccc(Nc3nc(Cl)nc(Nc4cccc(S(=O)(=O)O)c4)n3)c(S(=O)(=O)O)c2)c2c1C(=O)c1ccccc1C2=O [Reactive Blue 2] |  | 58.99% |  |  |
| NC(Cc1cc(O)c(O)cc1O)C(=O)O (racemic) [6-Hydroxy-DL-DOPA] |  | 64.86% |  |  |
| CN(C)[C@@H]1C(O)=C(C(N)=O)C(=O)[C@@]2(O)C(O)=C3C(=O)c4c(O)cccc4[C@@](C)(O)[C@H]3C[C@@H]12 [Tetracycline] | 1.9 µM |  | > 14.5 µM | Ki [4]: 199 ± 20 µM |
